Active and inactive are the calls of the source. No cut-off for these calls is given here.
System: Human immunodeficiency virus 2
Experiment: Antiviral activity against HIV2 MS infected in human MT4 cells assessed as reduction in virus-induced cytopathic effect after 5 days by MTT assay
Assay type: functional, organism-based
Conditions: Human immunodeficiency virus 2, MT4, 120 h
Outline: (§1)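 MT4 cells were infected 1 h with 50–100 pg RNA virus, washed twice, and exposed in triplicate to half-log PI dilutions (DMSO 1% final) for 5 days at 37°C. Cell viability was read by MTT: 4 h, SDS/HCl lysis overnight, OD at 570/650 nm. Cytopathic-effect reduction was scaled between infected and uninfected controls. EC50 by nonlinear regression, mean of three experiments.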
For Cc1cccc(C)c1OCC(=O)N[C@@H](Cc1ccccc1)[C@@H](O)C[C@H](Cc1ccccc1)NC(=O)[C@H](C(C)C)N1CCCNC1=O [LOPINAVIR], the EC50 was 15 nM.

System: Human immunodeficiency virus 2
Experiment: Antiviral activity against HIV2 CBL-23 infected in human PBMC assessed as inhibition of virus production after 5 days by Lenti-RT activity assay
Assay type: functional, organism-based
Conditions: Human immunodeficiency virus 2, CBL-23, 120 h
Outline: (§2)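 PBMCs were stimulated with PHA (5 μg/ml) for 3 days, then kept in 20% FBS medium with IL-2 (50 U/ml). Cells were infected 1 h with 50–100 pg RNA virus, washed twice, and given half-log PI dilutions (DMSO 1% final) in triplicate. After 5 days at 37°C, supernatant RT was read versus infected control. EC50 by nonlinear regression, mean of three experiments.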
With Cc1cccc(C)c1OCC(=O)N[C@@H](Cc1ccccc1)[C@@H](O)C[C@H](Cc1ccccc1)NC(=O)[C@H](C(C)C)N1CCCNC1=O [LOPINAVIR] the EC50 was 12 nM.

System: Human immunodeficiency virus 2
Experiment: Antiviral activity against HIV2 CDC310319 isolate infected in human PBMC assessed as inhibition of virus production after 5 days by Lenti-RT activity assay
Assay type: functional, organism-based
Conditions: Human immunodeficiency virus 2, 120 h
Outline: as §2
Work on Cc1cccc(C)c1OCC(=O)N[C@@H](Cc1ccccc1)[C@@H](O)C[C@H](Cc1ccccc1)NC(=O)[C@H](C(C)C)N1CCCNC1=O [LOPINAVIR] yielded an EC50 of 180 nM.

System: not listed separately
Experiment: Ratio of EC50 for HIV2 MS to EC50 for HIV1 NL4-3 infected in human MT4 cells
Assay type: functional
Conditions: not given
In the case of Cc1cccc(C)c1OCC(=O)N[C@@H](Cc1ccccc1)[C@@H](O)C[C@H](Cc1ccccc1)NC(=O)[C@H](C(C)C)N1CCCNC1=O [LOPINAVIR], the “Ratio EC50” value is reported as 0.8.

System: not listed separately
Experiment: Ratio of EC50 for HIV2 CBL-23 infected in human PBMC to EC50 for HIV1 NL4-3 infected in human MT4 cells
Assay type: functional
Conditions: not given
With Cc1cccc(C)c1OCC(=O)N[C@@H](Cc1ccccc1)[C@@H](O)C[C@H](Cc1ccccc1)NC(=O)[C@H](C(C)C)N1CCCNC1=O [LOPINAVIR] the “Ratio EC50” value was 0.7.

System: not listed separately
Experiment: Ratio of EC50 for HIV2 CDC310319 infected in human PBMC to EC50 for HIV1 NL4-3 infected in human MT4 cells
Assay type: functional
Conditions: not given
With Cc1cccc(C)c1OCC(=O)N[C@@H](Cc1ccccc1)[C@@H](O)C[C@H](Cc1ccccc1)NC(=O)[C@H](C(C)C)N1CCCNC1=O [LOPINAVIR] the “Ratio EC50” value was 10.

System: Human immunodeficiency virus 2
Experiment: Antiviral activity against HIV2 MS infected in human MT4 cells assessed as inhibition of virus production after 5 days by Lenti-RT activity assay
Assay type: functional, organism-based
Conditions: Human immunodeficiency virus 2, MT4, 120 h
Outline: (§3)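 Infection used 50 to 100 pg RNA for 1 h, followed by two washes. MT4 cells or PHA-stimulated, IL-2-maintained PBMCs were then exposed to half-log PI dilutions in triplicate, with 1% DMSO final. Incubation was 5 days at 37°C. Day-5 supernatant RT was read by Lenti-RT assay. EC50 came from nonlinear regression, as the mean of three independent experiments.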
Compound Cc1cccc(C)c1OCC(=O)N[C@@H](Cc1ccccc1)[C@@H](O)C[C@H](Cc1ccccc1)NC(=O)[C@H](C(C)C)N1CCCNC1=O [LOPINAVIR] has an EC50 of 6 nM.

System: Human immunodeficiency virus 2
Experiment: Antiviral activity against HIV2 MS infected in human PBMC cells assessed as inhibition of virus production after 5 days by Lenti-RT activity assay
Assay type: functional, organism-based
Conditions: Human immunodeficiency virus 2, PBMC, 120 h
Outline: as §3
In the case of Cc1cccc(C)c1OCC(=O)N[C@@H](Cc1ccccc1)[C@@H](O)C[C@H](Cc1ccccc1)NC(=O)[C@H](C(C)C)N1CCCNC1=O [LOPINAVIR], the EC50 is reported as 15 nM.

System: Human immunodeficiency virus 1
Experiment: Antiviral activity against HIV1 NL4-3 infected in human MT4 cells assessed as inhibition of virus production after 5 days by Lenti-RT activity assay
Assay type: functional, organism-based
Conditions: not given
Outline: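 HIV-1 NL4-3 in MT4 cells (RPMI 1640, 10% FBS) was adsorbed 1 h at 50–100 pg RNA and washed twice. PI in DMSO (1% final) was added in half-log dilutions, in triplicate. After 5 days at 37°C, supernatant RT was measured and expressed relative to infected untreated control. EC50 came from nonlinear regression, as the mean of three independent experiments.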
In the case of Cc1cccc(C)c1OCC(=O)N[C@@H](Cc1ccccc1)[C@@H](O)C[C@H](Cc1ccccc1)NC(=O)[C@H](C(C)C)N1CCCNC1=O [LOPINAVIR], the Activity is reported as “Active”.

System: Human immunodeficiency virus 1
Experiment: Antiviral activity against HIV1 NL4-3 infected in human PBMC cells assessed as inhibition of virus production after 5 days by Lenti-RT activity assay
Assay type: functional, organism-based
Conditions: not given
Outline: as §2
For Cc1cccc(C)c1OCC(=O)N[C@@H](Cc1ccccc1)[C@@H](O)C[C@H](Cc1ccccc1)NC(=O)[C@H](C(C)C)N1CCCNC1=O [LOPINAVIR], the Activity was “Active”.

System: Human immunodeficiency virus 2
Experiment: Antiviral activity against wild type HIV2 ROD infected in human CEM cells assessed as inhibition of virus production after 7 days by Lenti-RT activity assay
Assay type: functional, organism-based
Conditions: Human immunodeficiency virus 2, ROD, CCRF-CEM, 168 h
Work on Cc1cccc(C)c1OCC(=O)N[C@@H](Cc1ccccc1)[C@@H](O)C[C@H](Cc1ccccc1)NC(=O)[C@H](C(C)C)N1CCCNC1=O [LOPINAVIR] yielded an EC50 of 35 nM.

System: Human immunodeficiency virus 2
Experiment: Antiviral activity against HIV2 ROD with protease G17N mutation infected in human CEM cells assessed as inhibition of virus production after 7 days by Lenti-RT activity assay
Assay type: functional, organism-based
Conditions: Human immunodeficiency virus 2, ROD, CCRF-CEM, 168 h
Outline: (§4)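 Protease mutant clones of HIV-2ROD came from site-directed mutagenesis of pSL-3, with stocks made by 293T transfection. CEM174 cells were infected with 100 pg RT of virus for 2 h at 37°C, washed, and seeded at 2 × 10^5 cells/ml. PI was added as 1:4 serial dilutions, 1% DMSO final, and incubated 7 days. Supernatant RT was read, in triplicate. EC50 came from nonlinear regression, and fold-change is mutant EC50 divided by HIV-2ROD EC50.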
With Cc1cccc(C)c1OCC(=O)N[C@@H](Cc1ccccc1)[C@@H](O)C[C@H](Cc1ccccc1)NC(=O)[C@H](C(C)C)N1CCCNC1=O [LOPINAVIR] the EC50 was 28 nM.

System: Human immunodeficiency virus 2
Experiment: Antiviral activity against HIV2 ROD with protease V47A mutation infected in human CEM cells assessed as inhibition of virus production after 7 days by Lenti-RT activity assay
Assay type: functional, organism-based
Conditions: Human immunodeficiency virus 2, ROD, CCRF-CEM, 168 h
Outline: as §4
For Cc1cccc(C)c1OCC(=O)N[C@@H](Cc1ccccc1)[C@@H](O)C[C@H](Cc1ccccc1)NC(=O)[C@H](C(C)C)N1CCCNC1=O [LOPINAVIR], the EC50 was 340 nM.

System: Human immunodeficiency virus 2
Experiment: Antiviral activity against HIV2 ROD with protease G17N/V47A mutation infected in human CEM cells assessed as inhibition of virus production after 7 days by Lenti-RT activity assay
Assay type: functional, organism-based
Conditions: Human immunodeficiency virus 2, ROD, CCRF-CEM, 168 h
Outline: as §4
In the case of Cc1cccc(C)c1OCC(=O)N[C@@H](Cc1ccccc1)[C@@H](O)C[C@H](Cc1ccccc1)NC(=O)[C@H](C(C)C)N1CCCNC1=O [LOPINAVIR], the EC50 is reported as 260 nM.

System: Human immunodeficiency virus 2
Experiment: Ratio of EC50 for HIV2 ROD with protease G17N mutation to EC50 for wild type HIV2 ROD
Assay type: functional
Conditions: not given
Outline: as §4
With Cc1cccc(C)c1OCC(=O)N[C@@H](Cc1ccccc1)[C@@H](O)C[C@H](Cc1ccccc1)NC(=O)[C@H](C(C)C)N1CCCNC1=O [LOPINAVIR] the “Ratio EC50” value was 0.8.

System: Human immunodeficiency virus 2
Experiment: Ratio of EC50 for HIV2 ROD with protease V47A mutation to EC50 for wild type HIV2 ROD
Assay type: functional
Conditions: not given
Outline: as §4
For Cc1cccc(C)c1OCC(=O)N[C@@H](Cc1ccccc1)[C@@H](O)C[C@H](Cc1ccccc1)NC(=O)[C@H](C(C)C)N1CCCNC1=O [LOPINAVIR], the “Ratio EC50” value was 9.7.

System: Human immunodeficiency virus 2
Experiment: Ratio of EC50 for HIV2 ROD with protease G17N/V47A mutation to EC50 for wild type HIV2 ROD
Assay type: functional
Conditions: not given
Outline: as §4
In the case of Cc1cccc(C)c1OCC(=O)N[C@@H](Cc1ccccc1)[C@@H](O)C[C@H](Cc1ccccc1)NC(=O)[C@H](C(C)C)N1CCCNC1=O [LOPINAVIR], the “Ratio EC50” value is reported as 7.4.

System: Human immunodeficiency virus 2
Experiment: Antiviral activity against HIV2 MS infected in human MT4 cells […] after 1 passage
Assay type: functional, organism-based
Conditions: Human immunodeficiency virus 2, MT4
For Cc1cccc(C)c1OCC(=O)N[C@@H](Cc1ccccc1)[C@@H](O)C[C@H](Cc1ccccc1)NC(=O)[C@H](C(C)C)N1CCCNC1=O [LOPINAVIR], the EC50 was 15 nM.

System: Human immunodeficiency virus 2
Experiment: Antiviral activity against HIV2 MS infected in human MT4 cells […] after 18 passages
Assay type: functional, organism-based
Conditions: Human immunodeficiency virus 2, MT4
With Cc1cccc(C)c1OCC(=O)N[C@@H](Cc1ccccc1)[C@@H](O)C[C@H](Cc1ccccc1)NC(=O)[C@H](C(C)C)N1CCCNC1=O [LOPINAVIR] the EC50 was 515 nM.

System: Human immunodeficiency virus 2
Experiment: Ratio of EC50 for HIV2 MS infected in human MT4 cells after 1 passage to EC50 for HIV2 MS infected in human MT4 cells
Assay type: functional
Conditions: not given
In the case of Cc1cccc(C)c1OCC(=O)N[C@@H](Cc1ccccc1)[C@@H](O)C[C@H](Cc1ccccc1)NC(=O)[C@H](C(C)C)N1CCCNC1=O [LOPINAVIR], the “Ratio EC50” value is reported as 1.

System: Human immunodeficiency virus 1
Experiment: Antiviral activity against HIV1 NL4-3 infected in human MT4 cells assessed as reduction in virus-induced cytopathic effect after 5 days by MTT assay
Assay type: functional, organism-based
Conditions: Human immunodeficiency virus 1, NL4-3, MT4, 120 h
Outline: as §1
Compound Cc1cccc(C)c1OCC(=O)N[C@@H](Cc1ccccc1)[C@@H](O)C[C@H](Cc1ccccc1)NC(=O)[C@H](C(C)C)N1CCCNC1=O [LOPINAVIR] has an EC50 of 18 nM.

System: Human immunodeficiency virus 2
Experiment: Ratio of EC50 for HIV2 MS infected in human MT4 cells after 18 passages to EC50 for HIV2 MS infected in human MT4 cells
Assay type: functional
Conditions: not given
With Cc1cccc(C)c1OCC(=O)N[C@@H](Cc1ccccc1)[C@@H](O)C[C@H](Cc1ccccc1)NC(=O)[C@H](C(C)C)N1CCCNC1=O [LOPINAVIR] the “Ratio EC50” value was 34.
